Experimental data gathered from unrelated publications.
Compare with care: the assays were run in different laboratories.
Target: Mitogen-activated protein kinase kinase kinase 2 (MAP3K2, Homo sapiens, UniProt Q9Y2U5)
Residues used in one study (Q9Y2U5 1-619): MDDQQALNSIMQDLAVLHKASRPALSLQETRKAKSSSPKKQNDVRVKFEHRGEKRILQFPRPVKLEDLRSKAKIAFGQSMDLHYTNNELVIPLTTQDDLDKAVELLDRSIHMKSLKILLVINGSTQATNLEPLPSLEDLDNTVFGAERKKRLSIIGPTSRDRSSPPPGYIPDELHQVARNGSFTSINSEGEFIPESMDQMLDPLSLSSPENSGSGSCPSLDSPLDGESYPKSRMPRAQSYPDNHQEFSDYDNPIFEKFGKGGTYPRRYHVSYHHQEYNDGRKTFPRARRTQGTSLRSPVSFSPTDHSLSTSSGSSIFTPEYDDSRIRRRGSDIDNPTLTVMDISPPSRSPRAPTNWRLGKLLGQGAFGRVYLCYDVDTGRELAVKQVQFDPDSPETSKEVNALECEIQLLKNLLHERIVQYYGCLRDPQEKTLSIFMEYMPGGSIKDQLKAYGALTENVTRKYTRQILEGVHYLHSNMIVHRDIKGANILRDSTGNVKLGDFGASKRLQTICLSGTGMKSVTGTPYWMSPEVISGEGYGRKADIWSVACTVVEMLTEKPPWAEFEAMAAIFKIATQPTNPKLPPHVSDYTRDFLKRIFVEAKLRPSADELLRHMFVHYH

Structure (SMILES) | effect on | technique | concentration | remaining binding [%]
O=C(Nc1cccnn1)N1CC(C/C=C/c2cncc(Oc3ccc(C(F)(F)F)cn3)n2)C1 | cell-free assay | competition with immobilised ligand | 1 µM | 79
CN(C)c1ncc(F)c(-c2cnn3ncccc23)n1 | binding |  | 1 µM | 81
O=S(=O)(NC1CCC(c2cc(F)ccc2F)(S(=O)(=O)c2ccc(Cl)cc2)CC1)C(F)(F)F (stereo not drawn) | cell-free assay | competition with immobilised ligand | 1 µM | 98
C[C@@H]1CCN(c2nccc(-c3cnn4ncccc34)n2)C1 | binding |  | 1 µM | 79
CCCCN(CCCC)C(=O)CN1C[C@@H](c2cc(OC)c3c(c2)OCO3)[C@H](C(=O)O)[C@H]1CC(C)(C)CCC | cell-free assay | competition with immobilised ligand | 1 µM | 84.6
CCN1CCN(Cc2ccc(C(=O)Nc3ccc(C)c(Oc4ccc5c(c4)CC(=O)N5)c3)cc2C(F)(F)F)CC1 | binding | competition with immobilised ligand | 1 µM | 100
Nc1ncc2c(n1)-c1c([nH]c3ccc(C#CC4CC4)cc13)CCCC2 | binding | competition with immobilised ligand | 1 µM | 85
c1ccc(N2CCN(Cc3nc4ccccc4[nH]3)CC2)nc1 | binding | competition with immobilised ligand | 1 µM | 100
O=C(NCC1CCOCC1)c1n[nH]cc1NC(=O)c1c(F)cccc1F | binding | competition with immobilised ligand | 1 µM | 73
CN(C)c1nccc(-c2cnn3ncccc23)n1 | binding |  | 1 µM | 78
O=C(Nc1ccc(Oc2ccc(F)cc2)cc1)N1CCc2ncccc2[C@H]1c1ccc(F)cc1 | cell-free assay | competition with immobilised ligand | 1 µM | 89
c1cncc(-c2cccc(Nc3nccc(NC4CCCCC4)n3)c2)c1 | binding | competition with immobilised ligand | 10 µM | 48
COc1cnc(Nc2cccc(S(N)(=O)=O)c2)nc1N1CCN(c2ccccc2)CC1 | binding | competition with immobilised ligand | 1 µM | 68
F[C@@H]1CCN(c2nccc(-c3cnn4ncccc34)n2)C1 | binding |  | 1 µM | 92
O=C(NCCCN1CCOCC1)c1ccc(Nc2ncc(Cl)c(-c3ccc(Cl)s3)n2)cc1 | binding | competition with immobilised ligand | 1 µM | 2.3
COc1ccnn2ncc(-c3ccnc(N(C)C)n3)c12 | binding |  | 1 µM | 87
Cc1c(NC(=O)c2cc(C(N)=O)nc3cc(F)ccc23)c(C(F)(F)F)nn1Cc1ccc(C(C)(C)C)cc1 | cell-free assay | competition with immobilised ligand | 1 µM | 100
O=C(NCCCN1CCOCC1)c1ccc(Nc2nccc(-c3cc4ccccc4s3)n2)cc1 | binding | competition with immobilised ligand | 1 µM | 24
FC(F)(F)Oc1cccc(-c2cnc3ccc(-c4ccncc4)nn23)c1 | cell-free assay | competition with immobilised ligand | 5 µM | 79
Cc1cnc(Nc2ccc(C(=O)N3CCC(N4CCCC4)CC3)cc2)nc1-c1cc2ccccc2s1 | binding | competition with immobilised ligand | 1 µM | 5.1
N[C@H]1CCN(c2nccc(-c3cnn4ncccc34)n2)C1 | binding |  | 1 µM | 100
